Reference: ChEMBL document CHEMBL4828712, “Design of gp120 HIV-1 entry inhibitors by scaffold hopping via isosteric replacements” (Eur J Med Chem, 2021)
Active and inactive are the calls of the source. The calls are words filed in the database; no cut-off is given here.

Key:
[1] = Inhibition of gp120 in HIV-1 NL4-3 HXB-2-Luc pseudotyped virus infected in human TZM-bl cells assessed as reduction in viral infection pretreated for 30 mins before viral infection and measured after 3 days by luciferase based single cycle infection assay; format: cell-based, HIV-1 M:B_HXB2R; conditions: Human immunodeficiency virus 1, NL4-3, TZM-bl
Summary of the method: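 Single-cycle infection of TZM-bl cells with the HIV-1 NL4-3-HXB2-Luc pseudotyped virus bearing Env of lab-adapted HIV-1 HXB-2 (CXCR4-tropic), with luciferase read-out.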

[2] = (§1) Cytotoxicity against human TZM-bl cells assessed as reduction in cell viability incubated for 3 days by XTT assay; format: cell-based; conditions: TZM-bl cells, time 3 day
[3] = target: Human immunodeficiency virus type 1 reverse transcriptase (Human immunodeficiency virus 1, UniProt Q72547); test: Inhibition of recombinant HIV1 reverse transcriptase by colorimetric assay
[4] = Cytotoxicity against CD4-negative dog Cf2Th-CCR5 cells assessed as reduction in cell viability incubated for 3 days by XTT assay; format: cell-based, Canis lupus familiaris; conditions: time 3 day; for CC50: cf2th-ccr5, 72 h
Summary of the method: (§2)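 Viability read by the colorimetric XTT method in the stated cell line, run alongside the antiviral assays on the same cells; CC50 calculated from the viability data; values reported as mean ± standard deviation.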

[5] = Inhibition of glycoprotein in VSV-G pseudotyped MLV virus infected in human U87/CD4/CCR5 cells assessed as inhibition of viral infection pretreated for 30 mins before viral infection and measured after 3 days by luciferase based single cycle infection assay; format: cell-based; conditions: Murine leukemia virus
Summary of the method: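 Specificity counter-screen in which U87-CD4-CCR5 cells are infected with the luciferase-reporter control pseudovirus MLV-GP/VSV-G/Luc; IC50 is derived from inhibition of infection.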

[6] = Cytotoxicity against human U87/CD4/CCR5 cells assessed as reduction in cell viability incubated for 3 days by XTT assay; format: cell-based; conditions: time 3 day; for CC50 at 72 h: U87/CD4/CCR5 cells; summary of the method: as §2
[7] = target: Envelope glycoprotein gp160 (Human immunodeficiency virus 1) (UniProt Q6QLK5); test: Inhibition of gp120 in HIV-1 ADA infected in CD4-negative dog Cf2Th-CCR5 cells assessed as antagonism of viral entry by measuring inhibition of viral infection at 20 to 60 uM pretreated for 30 mins before viral infection and incubated for 48 hrs by luciferase assay; format: cell-based; conditions: dose 20-60 µM, time 48.5 hrs
Summary of the method: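 CD4-negative Cf2Th-CCR5 cells infected with a luciferase-expressing recombinant CD4-dependent HIV-1 ADA pseudovirus under escalating compound concentrations. Read-out is relative infectivity: infection with compound divided by infection without compound. Three independent experiments, each run in triplicate.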

TZM = test: as §1; format: cell-based; conditions: tzm, 72 h, time 3 day

Chain of Envelope glycoprotein gp160 (Human immunodeficiency virus 1) (Q6QLK5 1-814): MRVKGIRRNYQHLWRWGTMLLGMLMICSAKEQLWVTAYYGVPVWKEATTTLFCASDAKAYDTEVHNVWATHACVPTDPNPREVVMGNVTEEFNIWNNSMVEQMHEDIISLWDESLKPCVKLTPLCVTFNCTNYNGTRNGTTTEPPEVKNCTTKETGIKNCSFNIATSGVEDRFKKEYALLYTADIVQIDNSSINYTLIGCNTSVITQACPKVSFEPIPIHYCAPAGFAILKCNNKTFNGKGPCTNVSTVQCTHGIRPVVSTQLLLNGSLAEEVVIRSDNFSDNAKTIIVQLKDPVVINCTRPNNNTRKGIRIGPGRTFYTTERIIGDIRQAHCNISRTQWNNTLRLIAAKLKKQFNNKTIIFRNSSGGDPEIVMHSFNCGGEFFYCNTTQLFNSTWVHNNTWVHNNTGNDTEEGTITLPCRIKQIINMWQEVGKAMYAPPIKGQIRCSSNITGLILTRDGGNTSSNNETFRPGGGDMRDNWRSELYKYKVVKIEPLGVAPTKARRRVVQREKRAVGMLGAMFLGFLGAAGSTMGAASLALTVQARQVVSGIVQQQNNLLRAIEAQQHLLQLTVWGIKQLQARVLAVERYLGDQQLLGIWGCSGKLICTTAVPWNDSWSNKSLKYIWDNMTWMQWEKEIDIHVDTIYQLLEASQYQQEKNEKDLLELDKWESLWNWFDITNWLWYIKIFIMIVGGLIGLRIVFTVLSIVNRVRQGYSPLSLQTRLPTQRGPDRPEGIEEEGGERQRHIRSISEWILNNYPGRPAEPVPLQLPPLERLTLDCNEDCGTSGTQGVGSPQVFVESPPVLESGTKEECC

| SMILES | IC50 [1] | CC50 at 72 h [2] | further results |
| --- | --- | --- | --- |
| O=C(NC1CCNCC1)c1ccc(-c2ccc(Cl)c(F)c2)[nH]1 | 4.9 µM | 9.7 µM | – |
| NC[C@H](NC(=O)c1ccc(NCC2CCCCC2)cc1)c1ncc(CO)s1 | > 15 µM | 56.5 µM | – |
| Cc1nc([C@H](CN)NC(=O)NC(=O)c2ccc(Cl)cc2)sc1CO | > 54 µM | > 54 µM | – |
| NC[C@@H](NC(=O)c1ccc(NCC2CCCCC2)cc1)c1ncc(CO)s1 | > 15 µM | 56.5 µM | – |
| NC[C@H](NC(=O)c1ccc(C2CCCCC2)[nH]1)c1ncc(CO)s1 | > 17 µM | > 57 µM | – |
| NC[C@H](NC(=O)Cc1ccc(OCC2CCCCC2)cc1)c1ncc(CO)s1 | > 25 µM | 47.5 µM | – |
| NC[C@H](NC(=O)C(=O)NCc1ccc(Cl)c(F)c1)c1ncc(CO)s1 | > 15 µM | > 77.6 µM | – |
| Cc1nc([C@@H](CN)NC(=O)NC(=O)c2ccc(Cl)cc2)sc1CO | > 54 µM | > 54 µM | – |
| NC[C@@H](NC(=O)c1ccc(C2CCCCC2)[nH]1)c1ncc(CO)s1 | > 17 µM | > 57 µM | – |
| NC[C@@H](NC(=O)CNCc1ccc(Cl)cc1)c1ncc(CO)s1 | > 23.4 µM | > 70 µM | – |
| O=C(N[C@@H](CC1CCNCC1)c1nc(CO)cs1)c1ccc(-c2ccc(C(F)(F)F)cc2)[nH]1 | > 12.5 µM | > 40 µM | – |
| CC1(C)CC(NC(=O)C(=O)Nc2ccc(Cl)cc2)CC(C)(C)N1 | 6.9 µM | 60 µM | IC50 [3]: > 300 µM; CC50 [4]: > 60 µM |
| NC[C@@H](NC(=O)c1ccc(-c2ccc(Cl)cc2)[nH]1)c1nccs1 | 2.4 µM | 38.9 µM | IC50 [5]: 12 µM; CC50 at 72 h [6]: 45.5 µM; IC50 [3]: 31 µM; inhibition [7]: Active; CC50 at 72 h ([4]; CD4-negative Cf2Th-CCR5 cells): 24.7 µM |
| Cc1nc([C@@H](CN)NC(=O)c2cc3ccccc3[nH]2)sc1CO | > 60 µM | > 60 µM | – |
| Cc1nc([C@@H](CCN)NC(=O)C(=O)Nc2ccc(Cl)cc2)sc1CO | 10.6 µM | ≥ 46.6 µM | – |
| Cc1nc([C@H](CN)NC(=O)c2cc3cc(Cl)ccc3[nH]2)sc1CO | 50 µM | > 55 µM | – |

| SMILES | IC50 [1] | CC50 at 72 h [2] | further results |
| --- | --- | --- | --- |
| Cc1nc([C@@H](CN)NC(=O)C(=O)Nc2ccc(Cl)cc2)sc1CO | > 27 µM | > 54 µM | – |
| NC[C@H](NC(=O)CNCc1ccc(Cl)cc1)c1ncc(CO)s1 | > 23.4 µM | > 70 µM | – |
| NC[C@@H](NC(=O)c1ccc(OCC2CCCCC2)cc1)c1ncc(CO)s1 | > 15 µM | 28.2 µM | – |
| Cc1nc([C@H](CCN)NC(=O)C(=O)Nc2ccc(Cl)cc2)sc1CO | ≥ 14.7 µM | ≥ 38.3 µM | – |
| Cc1cc(-c2ccc(C(F)(F)F)cn2)[nH]c1C(=O)NC(CN)c1ncc(CO)s1 (stereo not given) | – | – | inhibition [7]: Active; CC50 [4]: > 47 µM |
| NCCNC(=O)c1ccc(-c2ccc(Cl)c(F)c2)[nH]1 | 3.3 µM | – | CC50 (TZM): 17.8 µM |
| Cc1nc([C@H](CN)NC(=O)C(=O)Nc2ccc(Cl)cc2)sc1CO | > 27 µM | > 54 µM | – |
| O=C(N[C@H](CC1CCNCC1)c1nc(CO)cs1)c1ccc(-c2ccc(C(F)(F)F)cc2)[nH]1 | > 12.5 µM | > 40 µM | – |
| O=C(NC1(c2nc(CO)cs2)CCNCC1)c1ccc(-c2ccc(C(F)(F)F)cc2)[nH]1 | 5 µM | – | CC50 (TZM): 33.7 µM; IC50 [5]: 6.2 µM; CC50 ([6]; u87/cd4/ccr5, 72 h): 57.7 µM; IC50 [3]: 1.7 µM |
| NC[C@H](NC(=O)c1ccc(OCC2CCCCC2)cc1)c1ncc(CO)s1 | > 15 µM | 26.5 µM | – |
| Cc1nc([C@@H](CN)NC(=O)c2cc3cc(Cl)ccc3[nH]2)sc1CO | > 40 µM | 47 µM | – |
| Cc1nc([C@H](CN)NC(=O)c2cc3ccccc3[nH]2)sc1CO | > 60 µM | > 60 µM | – |
| NC[C@H](NC(=O)c1ccc(-c2ccc(Cl)cc2)[nH]1)c1nccs1 | 1 µM | 36.5 µM | IC50 [5]: 16.2 µM; CC50 at 72 h [6]: 59.1 µM; IC50 [3]: 18.9 µM |
| NC[C@@H](NC(=O)Cc1ccc(OCC2CCCCC2)cc1)c1ncc(CO)s1 | > 25 µM | 27.9 µM | – |
| NC[C@@H](NC(=O)C(=O)NCc1ccc(Cl)c(F)c1)c1ncc(CO)s1 | > 15 µM | > 77.6 µM | – |
